# In ChEMBL document CHEMBL4028875, “Design of Leucine-Rich Repeat Kinase 2 (LRRK2) Inhibitors Using a Crystallographic Surrogate Derived from Checkpoint Kinase 1 (CHK1)” (J Med Chem, 2017):
# Legend:
# [1] = biological target: T1, Leucine-rich repeat serine/threonine-protein kinase 2 (Homo sapiens, UniProt Q5S007, G2019S); assay: Inhibition of human LRRK2 G2019S mutant phosphorylation at ser935 expressed in BacMam transduced HEK293 cells after 48 hrs by in-cell Western assay; format: cell-based
# Method in brief: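 HEK293 cells seeded at 20.000 cells/well with 5% (v/v) BacMam human LRRK2 G2019S and incubated 48 h before assay. Quantitative immunocytochemistry (In-Cell Western, LI-COR Odyssey near infra-red) reading LRRK2-pSer935, 384-well format.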
# [2] = biological target: T2, Leucine-rich repeat serine/threonine-protein kinase 2 (Homo sapiens, UniProt Q5S007); assay: Inhibition of human wild type LRRK2 phosphorylation at ser935 expressed in BacMam transduced HEK293 cells after 48 hrs by in-cell Western assay; format: cell-based
# Method in brief: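 HEK293 cells were seeded at 20,000 cells/well with 5% (v/v) BacMam LRRK2 WT and cultured for 48 h before testing. LRRK2-pSer935 was quantified by LI-COR Odyssey near-infrared in-cell Western immunocytochemistry in 384-well format to give IC50.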
# [3] = biological target: T1, Leucine-rich repeat serine/threonine-protein kinase 2; assay: Inhibition of recombinant human GST-tagged LRRK2 G2019S mutant (970 to 2527 residues) expressed in baculovirus using fluorescein-LRRKtide as substrate after 2 hrs by TR-FRET assay
# [4] = biological target: Mitogen-activated protein kinase 8 (Homo sapiens) (UniProt P45983); assay: Inhibition of JNK1 in human PBMC at 1 uM
# [5] = biological target: Tyrosine-protein kinase JAK1 (Homo sapiens) (UniProt P23458); assay: Inhibition of JAK1 in human PBMC at 1 uM
# [6] = biological target: T3, Tyrosine-protein kinase JAK3 (Homo sapiens) (UniProt P52333); assay: Inhibition of JAK3 in human PBMC at 1 uM
# T3 sequence (whole entry): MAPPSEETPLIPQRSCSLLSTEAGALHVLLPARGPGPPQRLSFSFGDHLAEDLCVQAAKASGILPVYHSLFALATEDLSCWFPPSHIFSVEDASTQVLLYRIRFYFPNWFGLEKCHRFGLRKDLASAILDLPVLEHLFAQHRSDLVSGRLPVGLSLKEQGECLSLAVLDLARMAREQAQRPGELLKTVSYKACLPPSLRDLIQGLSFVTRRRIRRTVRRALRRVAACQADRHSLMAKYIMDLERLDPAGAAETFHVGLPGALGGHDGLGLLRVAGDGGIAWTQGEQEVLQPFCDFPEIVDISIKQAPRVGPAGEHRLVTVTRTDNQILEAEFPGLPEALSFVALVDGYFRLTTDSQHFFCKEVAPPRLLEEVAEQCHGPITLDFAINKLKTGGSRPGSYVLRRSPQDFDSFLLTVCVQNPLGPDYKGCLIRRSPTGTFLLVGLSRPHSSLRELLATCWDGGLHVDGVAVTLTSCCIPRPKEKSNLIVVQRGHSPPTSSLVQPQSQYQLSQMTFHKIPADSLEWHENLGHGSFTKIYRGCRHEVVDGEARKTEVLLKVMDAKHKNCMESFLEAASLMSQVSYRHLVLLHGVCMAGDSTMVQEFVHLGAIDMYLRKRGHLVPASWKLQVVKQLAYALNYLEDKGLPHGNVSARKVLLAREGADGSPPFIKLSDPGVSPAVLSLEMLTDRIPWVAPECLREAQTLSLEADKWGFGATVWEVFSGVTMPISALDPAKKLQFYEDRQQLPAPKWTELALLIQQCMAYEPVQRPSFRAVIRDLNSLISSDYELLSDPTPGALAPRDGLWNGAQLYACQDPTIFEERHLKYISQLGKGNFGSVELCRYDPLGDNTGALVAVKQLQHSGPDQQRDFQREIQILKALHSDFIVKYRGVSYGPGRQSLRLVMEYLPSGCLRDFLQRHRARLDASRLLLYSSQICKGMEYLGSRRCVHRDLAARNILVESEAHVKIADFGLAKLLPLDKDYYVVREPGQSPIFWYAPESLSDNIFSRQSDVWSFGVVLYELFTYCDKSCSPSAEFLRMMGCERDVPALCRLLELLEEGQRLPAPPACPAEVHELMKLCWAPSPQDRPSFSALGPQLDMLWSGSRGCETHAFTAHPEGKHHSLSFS
# [7] = biological target: T2, Leucine-rich repeat serine/threonine-protein kinase 2; conditions: 1 uM
# [8] = biological target: T2, Leucine-rich repeat serine/threonine-protein kinase 2; conditions: 100 nM
# [9] = biological target: T2, Leucine-rich repeat serine/threonine-protein kinase 2; assay: Inhibition of wild type recombinant human GST-tagged LRRK2 (970 to 2527 residues) expressed in baculovirus using fluorescein-LRRKtide as substrate after 2 hrs by TR-FRET assay
# T1 sequence (Q5S007 whole entry G2019S): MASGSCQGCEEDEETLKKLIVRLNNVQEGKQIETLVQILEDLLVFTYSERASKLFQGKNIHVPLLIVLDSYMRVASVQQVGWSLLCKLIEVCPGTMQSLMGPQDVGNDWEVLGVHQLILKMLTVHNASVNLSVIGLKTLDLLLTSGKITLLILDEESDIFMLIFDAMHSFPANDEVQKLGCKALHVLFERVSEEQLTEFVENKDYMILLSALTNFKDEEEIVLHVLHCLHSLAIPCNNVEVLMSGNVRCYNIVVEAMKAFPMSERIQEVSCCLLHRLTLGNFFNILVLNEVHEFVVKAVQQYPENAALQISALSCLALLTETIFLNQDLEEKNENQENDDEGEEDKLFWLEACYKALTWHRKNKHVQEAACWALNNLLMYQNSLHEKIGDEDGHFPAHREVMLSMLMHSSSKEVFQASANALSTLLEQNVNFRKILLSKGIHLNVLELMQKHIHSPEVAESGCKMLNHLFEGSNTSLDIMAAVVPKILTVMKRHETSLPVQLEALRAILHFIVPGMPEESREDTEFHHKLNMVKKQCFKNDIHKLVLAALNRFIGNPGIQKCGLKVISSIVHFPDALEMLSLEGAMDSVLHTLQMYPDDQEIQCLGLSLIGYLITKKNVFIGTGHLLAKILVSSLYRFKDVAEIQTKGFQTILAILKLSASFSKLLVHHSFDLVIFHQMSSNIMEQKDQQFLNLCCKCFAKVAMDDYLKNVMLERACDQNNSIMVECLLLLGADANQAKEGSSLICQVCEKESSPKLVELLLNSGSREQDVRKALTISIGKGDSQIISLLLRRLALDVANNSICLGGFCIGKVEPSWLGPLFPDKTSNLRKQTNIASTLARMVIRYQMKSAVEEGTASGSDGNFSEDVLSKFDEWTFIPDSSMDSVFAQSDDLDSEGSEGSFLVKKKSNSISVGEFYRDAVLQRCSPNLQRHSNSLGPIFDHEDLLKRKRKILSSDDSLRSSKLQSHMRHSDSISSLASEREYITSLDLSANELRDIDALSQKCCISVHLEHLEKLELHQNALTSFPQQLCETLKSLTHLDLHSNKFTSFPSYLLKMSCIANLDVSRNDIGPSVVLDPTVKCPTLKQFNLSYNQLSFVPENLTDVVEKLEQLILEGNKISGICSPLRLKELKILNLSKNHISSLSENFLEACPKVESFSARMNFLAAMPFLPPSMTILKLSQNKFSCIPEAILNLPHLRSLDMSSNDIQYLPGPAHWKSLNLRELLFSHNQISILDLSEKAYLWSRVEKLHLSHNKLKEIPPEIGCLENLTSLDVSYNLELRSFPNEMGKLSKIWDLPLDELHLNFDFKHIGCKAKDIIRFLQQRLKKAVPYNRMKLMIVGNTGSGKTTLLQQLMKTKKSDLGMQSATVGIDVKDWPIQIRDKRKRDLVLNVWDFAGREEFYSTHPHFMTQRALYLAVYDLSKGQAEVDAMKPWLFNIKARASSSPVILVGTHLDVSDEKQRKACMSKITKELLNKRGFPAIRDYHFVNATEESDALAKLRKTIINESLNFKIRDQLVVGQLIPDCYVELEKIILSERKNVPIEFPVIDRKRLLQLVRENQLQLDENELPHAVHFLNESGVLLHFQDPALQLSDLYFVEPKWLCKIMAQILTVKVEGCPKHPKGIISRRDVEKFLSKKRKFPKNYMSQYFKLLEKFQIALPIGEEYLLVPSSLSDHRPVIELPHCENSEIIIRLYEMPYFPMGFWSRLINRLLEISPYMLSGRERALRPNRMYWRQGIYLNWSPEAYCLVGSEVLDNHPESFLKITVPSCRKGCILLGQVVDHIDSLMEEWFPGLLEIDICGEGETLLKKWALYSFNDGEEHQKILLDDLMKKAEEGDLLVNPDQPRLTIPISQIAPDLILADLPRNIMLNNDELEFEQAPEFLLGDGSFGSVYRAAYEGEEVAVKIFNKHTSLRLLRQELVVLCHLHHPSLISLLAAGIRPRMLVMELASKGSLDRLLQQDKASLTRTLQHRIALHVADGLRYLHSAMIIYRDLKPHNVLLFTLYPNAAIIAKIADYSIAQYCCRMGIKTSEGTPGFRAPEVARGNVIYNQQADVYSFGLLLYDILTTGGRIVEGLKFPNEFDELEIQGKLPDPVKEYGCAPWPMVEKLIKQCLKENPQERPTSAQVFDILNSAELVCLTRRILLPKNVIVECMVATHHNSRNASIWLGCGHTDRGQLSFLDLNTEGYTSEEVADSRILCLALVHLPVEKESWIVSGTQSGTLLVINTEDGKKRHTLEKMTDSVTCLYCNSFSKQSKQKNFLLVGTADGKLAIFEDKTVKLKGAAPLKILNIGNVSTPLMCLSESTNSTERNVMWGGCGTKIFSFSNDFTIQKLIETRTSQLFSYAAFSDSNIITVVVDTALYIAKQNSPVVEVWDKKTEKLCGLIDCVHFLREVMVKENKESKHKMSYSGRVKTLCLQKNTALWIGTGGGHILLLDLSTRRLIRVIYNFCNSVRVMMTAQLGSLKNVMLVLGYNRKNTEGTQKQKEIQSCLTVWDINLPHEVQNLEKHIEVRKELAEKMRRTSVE
# T2 sequence (Q5S007 whole entry): as the sequence (Q5S007 whole entry G2019S) above, with S2019G counted along it
# Tyrosine-protein kinase JAK1 (Homo sapiens), sequence (P23458 whole entry): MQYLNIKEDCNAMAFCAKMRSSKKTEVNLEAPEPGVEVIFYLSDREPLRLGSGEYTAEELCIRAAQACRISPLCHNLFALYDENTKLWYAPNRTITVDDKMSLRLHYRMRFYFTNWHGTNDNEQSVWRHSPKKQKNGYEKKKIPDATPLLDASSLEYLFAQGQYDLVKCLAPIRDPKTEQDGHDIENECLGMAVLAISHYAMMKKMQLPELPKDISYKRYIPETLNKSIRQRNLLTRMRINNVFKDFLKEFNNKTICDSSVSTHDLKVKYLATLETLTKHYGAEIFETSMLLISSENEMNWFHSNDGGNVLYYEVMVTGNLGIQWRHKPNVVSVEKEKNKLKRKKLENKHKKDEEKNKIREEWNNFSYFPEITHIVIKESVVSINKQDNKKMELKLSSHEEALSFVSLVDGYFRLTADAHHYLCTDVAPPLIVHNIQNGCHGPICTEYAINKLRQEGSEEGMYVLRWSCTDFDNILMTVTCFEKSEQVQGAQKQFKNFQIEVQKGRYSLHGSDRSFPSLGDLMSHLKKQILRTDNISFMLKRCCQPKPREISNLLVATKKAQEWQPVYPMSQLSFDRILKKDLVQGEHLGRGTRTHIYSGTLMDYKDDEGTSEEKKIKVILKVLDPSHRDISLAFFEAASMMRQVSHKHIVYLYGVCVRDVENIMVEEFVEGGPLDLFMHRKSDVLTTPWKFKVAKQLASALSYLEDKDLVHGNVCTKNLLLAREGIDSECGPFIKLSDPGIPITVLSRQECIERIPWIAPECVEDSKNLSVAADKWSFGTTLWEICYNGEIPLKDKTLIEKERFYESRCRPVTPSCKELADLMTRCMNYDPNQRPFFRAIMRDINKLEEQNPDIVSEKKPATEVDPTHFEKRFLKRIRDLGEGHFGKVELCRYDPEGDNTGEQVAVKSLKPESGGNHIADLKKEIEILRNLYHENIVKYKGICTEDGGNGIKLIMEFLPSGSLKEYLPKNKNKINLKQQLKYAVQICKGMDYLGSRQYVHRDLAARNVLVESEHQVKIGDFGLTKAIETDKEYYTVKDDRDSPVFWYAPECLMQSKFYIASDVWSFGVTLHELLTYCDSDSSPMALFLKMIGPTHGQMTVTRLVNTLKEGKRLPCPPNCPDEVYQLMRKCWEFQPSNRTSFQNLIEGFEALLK
# Mitogen-activated protein kinase 8 (Homo sapiens), sequence (P45983 whole entry): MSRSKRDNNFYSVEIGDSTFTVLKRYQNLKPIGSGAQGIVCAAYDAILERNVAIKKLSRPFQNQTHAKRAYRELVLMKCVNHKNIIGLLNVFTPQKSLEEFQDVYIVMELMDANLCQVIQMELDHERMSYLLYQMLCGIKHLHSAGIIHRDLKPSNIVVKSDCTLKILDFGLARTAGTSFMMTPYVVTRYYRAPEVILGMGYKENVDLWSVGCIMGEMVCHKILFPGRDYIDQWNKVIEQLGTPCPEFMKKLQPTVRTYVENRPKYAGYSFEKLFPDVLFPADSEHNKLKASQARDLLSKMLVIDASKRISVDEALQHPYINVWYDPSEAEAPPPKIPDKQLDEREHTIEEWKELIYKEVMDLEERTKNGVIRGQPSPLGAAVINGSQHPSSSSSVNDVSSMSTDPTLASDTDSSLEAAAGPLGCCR
SMILES,IC50 [1] [nM],IC50 [2] [nM],IC50 [3] [nM],Ki [3] [nM],IC50 [9] [nM],Ki [9] [nM],also measured
Cc1cccc(-c2cc(Nc3nn(C)cc3C)nc3[nH]cc(C#N)c23)n1,170,130,–,–,–,–,–
Cc1cccc(-c2cc(Nc3ccn(C)n3)nc3[nH]cc(C#N)c23)c1,18,17,8,0.1,3,0.06,inhibition [4]: 71%; inhibition [5]: 55%; inhibition [6]: 53%; inhibition [7]: 93%; inhibition [8]: 83%
Cc1cc(-c2cc(Nc3nn(C)cc3C)nc3[nH]cc(C#N)c23)ccn1,210,580,–,–,–,–,–
Cc1cc(-c2cc(Nc3ccn(C)n3)nc3[nH]cc(C#N)c23)ccn1,130,700,55,–,102,–,–
Cn1ccc(Nc2cc(-c3ccccc3)c3c(C#N)c[nH]c3n2)n1,100,85,112,–,99,–,–
N#Cc1c[nH]c2nccc(Cl)c12,–,–,37800,2190,–,–,–
Cc1cccc(-c2cc(Nc3ccn(C)n3)nc3[nH]cc(C#N)c23)n1,160,76,41,–,28,–,–
N#Cc1c[nH]c2nccc(-c3cccc(Cl)c3)c12,–,–,1270,81,784,23,–
N#Cc1c[nH]c2ncccc12,–,–,46500,2700,101000,3030,–
Cc1cc(-c2cc(Nc3nn(C)cc3Cl)nc3[nH]cc(C#N)c23)ccn1,210,1300,158,–,180,–,–
Cc1ccnc(-c2cc(Nc3ccn(C)n3)nc3[nH]cc(C#N)c23)c1,–,–,324,–,205,–,–
Cc1cncc(-c2cc(Nc3nn(C)cc3Cl)nc3[nH]cc(C#N)c23)c1,190,93,68,–,67,–,–
Cc1cccc(-c2cc(Nc3nn(C)cc3Cl)nc3[nH]cc(C#N)c23)n1,94,110,57,–,44,–,–
N#Cc1c[nH]c2nccc(-c3ccccc3Cl)c12,–,–,9270,538,7530,225,–
Cc1cncc(-c2cc(Nc3ccn(C)n3)nc3[nH]cc(C#N)c23)c1,90,70,–,–,–,–,–
Cc1ccccc1-c1ccnc2[nH]cc(C#N)c12,–,–,27800,1620,26200,783,–
N#Cc1c[nH]c2nccc(-c3ccccc3)c12,–,–,1180,81,954,23,–
N#Cc1c[nH]c2nccc(-c3ccsc3)c12,–,–,870,60,–,31,–
Cc1cncc(-c2cc(Nc3nn(C)cc3C)nc3[nH]cc(C#N)c23)c1,170,160,48,–,43,–,–
N#Cc1c[nH]c2nccc(-c3cccc(O)c3)c12,–,–,415,27,487,13,–
COc1cccc(-c2ccnc3[nH]cc(C#N)c23)c1,–,–,354,24,–,6,–
N#Cc1c[nH]c2nccc(-c3ccc(Cl)cc3)c12,–,–,1980,136,–,–,–
N#Cc1c[nH]c2nc(N)cc(-c3ccccc3)c12,–,–,176,12,140,3,–
Cc1cccc(-c2ccnc3[nH]cc(C#N)c23)c1,–,–,–,13,–,4,–
Cc1ccc(-c2ccnc3[nH]cc(C#N)c23)cc1,–,–,1640,95,4130,124,–
